Experimental data published in ChEMBL document CHEMBL5303300, “EUbOPEN Chemogenomics Library - Multiplex” (2023).
“And” between values parts separate entries of the source, which are not always exact repeats. Equal values may be shown once.

System: HEK-293T
Assay: Multiplex assay against HEK293T
Type: toxicity, cell-based
Details: human, number of replicates 2
How it was run: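 Live cells were stained at seeding with Hoechst33342, BioTracker Green Microtubule Cytoskeleton Dye, MitoTracker Red and Annexin V Alexa Fluor 680, then imaged on a CQ1 microscope at 37°C and 5% CO2 after compound addition. CellPathfinder machine-learning gating split cells into Hoechst high-intensity objects or normal cells. Normal cells were split into healthy, pyknosed or fragmented nuclei, and pyknosed cells into mitotic or apoptotic. Tubulin, mitochondrial-mass and membrane-permeability phenotypes are per cents of healthy-nucleus cells.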

[1] = 12 h, 1 µM, compound concentration 1 uM
[2] = 12 h, 10 µM, compound concentration 10 uM
[3] = 24 h, 1 µM, compound concentration 1 uM
[4] = 24 h, 10 µM, compound concentration 10 uM
[5] = 48 h, 1 µM, compound concentration 1 uM
[6] = 48 h, 10 µM, compound concentration 10 uM

C[C@H](N)Cn1ccc2cc(F)c(Cl)cc21.O=C(O)/C=C/C(=O)O
Population Apoptotic (%) [1]: 38% and 46% | Population Fragmented Nuclei (%) [1]: 3% and 2% | Population Healthy Nuclei (%) [1]: 82% and 85% | Population Hoechst High Intensity Objects (%) [1]: 8% | Population Membrane Permeable-Phenotype (%) [1]: 1% | Population Mitochondria Different-Phenotype (%) [1]: 17% and 15% | Population Mitotic Cells (%) [1]: 61% and 53% | Population Normal (%) [1]: 91% | Population Pyknosed Nuclei (%) [1]: 14% and 11% | Population Tubulin-Different-Phenotype (%) [1]: 59% and 53% | Total Cell Count [1]: 737 and 645 | Population Apoptotic (%) [2]: 58% and 55% | Population Fragmented Nuclei (%) [2]: 4% and 5% | Population Healthy Nuclei (%) [2]: 83% and 79% | Population Hoechst High Intensity Objects (%) [2]: 8% and 9% | Population Membrane Permeable-Phenotype (%) [2]: 5% and 1% | Population Mitochondria Different-Phenotype (%) [2]: 28% and 20% | Population Mitotic Cells (%) [2]: 41% and 44% | Population Normal (%) [2]: 91% and 90% | Population Pyknosed Nuclei (%) [2]: 12% and 14% | Population Tubulin-Different-Phenotype (%) [2]: 81% and 72% | Total Cell Count [2]: 443 and 563 | Population Apoptotic (%) [3]: 52% and 57% | Population Fragmented Nuclei (%) [3]: 10% and 6% | Population Healthy Nuclei (%) [3]: 77% and 82% | Population Hoechst High Intensity Objects (%) [3]: 7% | Population Membrane Permeable-Phenotype (%) [3]: 1% and 2% | Population Mitochondria Different-Phenotype (%) [3]: 6% and 4% | Population Mitotic Cells (%) [3]: 47% and 42% | Population Normal (%) [3]: 92% | Population Pyknosed Nuclei (%) [3]: 12% and 10% | Population Tubulin-Different-Phenotype (%) [3]: 32% and 28% | Total Cell Count [3]: 1141 and 1024 | Population Apoptotic (%) [4]: 63% and 59% | Population Fragmented Nuclei (%) [4]: 8% and 7% | Population Healthy Nuclei (%) [4]: 83% and 84% | Population Hoechst High Intensity Objects (%) [4]: 9% and 11% | Population Membrane Permeable-Phenotype (%) [4]: 2% and 3% | Population Mitochondria Different-Phenotype (%) [4]: 16% and 8% | Population Mitotic Cells (%) [4]: 36% and 40% | Population Normal (%) [4]: 90% and 88% | Population Pyknosed Nuclei (%) [4]: 7% and 8% | Population Tubulin-Different-Phenotype (%) [4]: 72% and 40% | Total Cell Count [4]: 634 and 884 | Population Apoptotic (%) [5]: 18% and 17% | Population Fragmented Nuclei (%) [5]: 17% and 11% | Population Healthy Nuclei (%) [5]: 80% and 85% | Population Hoechst High Intensity Objects (%) [5]: 9% | Population Membrane Permeable-Phenotype (%) [5]: 5% and 3% | Population Mitochondria Different-Phenotype (%) [5]: 0% | Population Mitotic Cells (%) [5]: 81% and 82% | Population Normal (%) [5]: 90% | Population Pyknosed Nuclei (%) [5]: 2% | Population Tubulin-Different-Phenotype (%) [5]: 14% and 11% | Total Cell Count [5]: 2886 and 2112 | Population Apoptotic (%) [6]: 40% and 17% | Population Fragmented Nuclei (%) [6]: 15% and 12% | Population Healthy Nuclei (%) [6]: 80% and 84% | Population Hoechst High Intensity Objects (%) [6]: 11% and 7% | Population Membrane Permeable-Phenotype (%) [6]: 8% and 4% | Population Mitochondria Different-Phenotype (%) [6]: 1% | Population Mitotic Cells (%) [6]: 59% and 82% | Population Normal (%) [6]: 88% and 92% | Population Pyknosed Nuclei (%) [6]: 3% | Population Tubulin-Different-Phenotype (%) [6]: 36% and 20% | Total Cell Count [6]: 1535 and 2025

CN1CCN(c2ccc(-n3cc(-c4ccncc4OCC4CCNCC4)cn3)cc2)CC1
Population Apoptotic (%) [1]: 50% and 48% | Population Fragmented Nuclei (%) [1]: 4% and 3% | Population Healthy Nuclei (%) [1]: 86% and 85% | Population Hoechst High Intensity Objects (%) [1]: 7% and 5% | Population Membrane Permeable-Phenotype (%) [1]: 4% and 2% | Population Mitochondria Different-Phenotype (%) [1]: 9% and 10% | Population Mitotic Cells (%) [1]: 50% and 51% | Population Normal (%) [1]: 92% and 94% | Population Pyknosed Nuclei (%) [1]: 9% and 11% | Population Tubulin-Different-Phenotype (%) [1]: 38% | Total Cell Count [1]: 587 and 556 | Population Apoptotic (%) [2]: 88% and 66% | Population Fragmented Nuclei (%) [2]: 1% | Population Healthy Nuclei (%) [2]: 94% and 95% | Population Hoechst High Intensity Objects (%) [2]: 3% and 5% | Population Membrane Permeable-Phenotype (%) [2]: 4% and 6% | Population Mitochondria Different-Phenotype (%) [2]: 28% and 17% | Population Mitotic Cells (%) [2]: 11% and 33% | Population Normal (%) [2]: 96% and 94% | Population Pyknosed Nuclei (%) [2]: 3% and 2% | Population Tubulin-Different-Phenotype (%) [2]: 71% and 76% | Total Cell Count [2]: 452 and 604 | Population Apoptotic (%) [3]: 29% and 50% | Population Fragmented Nuclei (%) [3]: 6% and 7% | Population Healthy Nuclei (%) [3]: 84% and 83% | Population Hoechst High Intensity Objects (%) [3]: 8% and 7% | Population Membrane Permeable-Phenotype (%) [3]: 3% and 1% | Population Mitochondria Different-Phenotype (%) [3]: 2% and 6% | Population Mitotic Cells (%) [3]: 70% and 50% | Population Normal (%) [3]: 91% and 92% | Population Pyknosed Nuclei (%) [3]: 8% and 9% | Population Tubulin-Different-Phenotype (%) [3]: 18% and 21% | Total Cell Count [3]: 857 and 751 | Population Apoptotic (%) [4]: 66% and 54% | Population Fragmented Nuclei (%) [4]: 4% and 3% | Population Healthy Nuclei (%) [4]: 93% and 94% | Population Hoechst High Intensity Objects (%) [4]: 7% and 6% | Population Membrane Permeable-Phenotype (%) [4]: 6% and 8% | Population Mitochondria Different-Phenotype (%) [4]: 20% and 11% | Population Mitotic Cells (%) [4]: 33% and 45% | Population Normal (%) [4]: 92% and 93% | Population Pyknosed Nuclei (%) [4]: 1% | Population Tubulin-Different-Phenotype (%) [4]: 75% and 80% | Total Cell Count [4]: 463 and 591 | Population Apoptotic (%) [5]: 11% and 20% | Population Fragmented Nuclei (%) [5]: 16% and 11% | Population Healthy Nuclei (%) [5]: 79% and 85% | Population Hoechst High Intensity Objects (%) [5]: 10% and 9% | Population Membrane Permeable-Phenotype (%) [5]: 3% | Population Mitochondria Different-Phenotype (%) [5]: 0% and 2% | Population Mitotic Cells (%) [5]: 88% and 80% | Population Normal (%) [5]: 89% and 90% | Population Pyknosed Nuclei (%) [5]: 4% and 3% | Population Tubulin-Different-Phenotype (%) [5]: 7% and 11% | Total Cell Count [5]: 1935 and 1522 | Population Apoptotic (%) [6]: 81% and 57% | Population Fragmented Nuclei (%) [6]: 11% and 10% | Population Healthy Nuclei (%) [6]: 86% and 85% | Population Hoechst High Intensity Objects (%) [6]: 9% | Population Membrane Permeable-Phenotype (%) [6]: 4% | Population Mitochondria Different-Phenotype (%) [6]: 6% and 10% | Population Mitotic Cells (%) [6]: 18% and 42% | Population Normal (%) [6]: 90% | Population Pyknosed Nuclei (%) [6]: 1% and 3% | Population Tubulin-Different-Phenotype (%) [6]: 56% and 45% | Total Cell Count [6]: 617 and 528

COc1ccc(NC(=O)c2ccc(-c3ccc(-c4noc(C)n4)cc3C)cc2)cc1OCCN(C)C.Cl
Population Apoptotic (%) [1]: 44% and 57% | Population Fragmented Nuclei (%) [1]: 3% | Population Healthy Nuclei (%) [1]: 84% and 81% | Population Hoechst High Intensity Objects (%) [1]: 6% and 8% | Population Membrane Permeable-Phenotype (%) [1]: 3% and 4% | Population Mitochondria Different-Phenotype (%) [1]: 26% and 29% | Population Mitotic Cells (%) [1]: 55% and 42% | Population Normal (%) [1]: 93% and 91% | Population Pyknosed Nuclei (%) [1]: 11% and 15% | Population Tubulin-Different-Phenotype (%) [1]: 80% and 75% | Total Cell Count [1]: 604 and 505 | Population Apoptotic (%) [2]: 83% and 80% | Population Fragmented Nuclei (%) [2]: 5% and 4% | Population Healthy Nuclei (%) [2]: 51% and 50% | Population Hoechst High Intensity Objects (%) [2]: 19% and 18% | Population Membrane Permeable-Phenotype (%) [2]: 4% and 1% | Population Mitochondria Different-Phenotype (%) [2]: 74% and 77% | Population Mitotic Cells (%) [2]: 16% and 19% | Population Normal (%) [2]: 80% and 81% | Population Pyknosed Nuclei (%) [2]: 43% and 44% | Population Tubulin-Different-Phenotype (%) [2]: 87% and 90% | Total Cell Count [2]: 326 and 269 | Population Apoptotic (%) [3]: 55% and 64% | Population Fragmented Nuclei (%) [3]: 5% | Population Healthy Nuclei (%) [3]: 84% and 81% | Population Hoechst High Intensity Objects (%) [3]: 6% and 11% | Population Membrane Permeable-Phenotype (%) [3]: 6% and 3% | Population Mitochondria Different-Phenotype (%) [3]: 19% | Population Mitotic Cells (%) [3]: 44% and 35% | Population Normal (%) [3]: 93% and 88% | Population Pyknosed Nuclei (%) [3]: 10% and 13% | Population Tubulin-Different-Phenotype (%) [3]: 66% and 62% | Total Cell Count [3]: 768 and 603 | Population Apoptotic (%) [4]: 82% and 89% | Population Fragmented Nuclei (%) [4]: 6% | Population Healthy Nuclei (%) [4]: 32% and 33% | Population Hoechst High Intensity Objects (%) [4]: 23% and 19% | Population Membrane Permeable-Phenotype (%) [4]: 6% and 0% | Population Mitochondria Different-Phenotype (%) [4]: 74% and 77% | Population Mitotic Cells (%) [4]: 17% and 10% | Population Normal (%) [4]: 76% and 80% | Population Pyknosed Nuclei (%) [4]: 60% | Population Tubulin-Different-Phenotype (%) [4]: 74% and 86% | Total Cell Count [4]: 296 and 269 | Population Apoptotic (%) [5]: 43% and 51% | Population Fragmented Nuclei (%) [5]: 10% and 8% | Population Healthy Nuclei (%) [5]: 84% and 83% | Population Hoechst High Intensity Objects (%) [5]: 9% and 10% | Population Membrane Permeable-Phenotype (%) [5]: 5% | Population Mitochondria Different-Phenotype (%) [5]: 3% and 6% | Population Mitotic Cells (%) [5]: 56% and 48% | Population Normal (%) [5]: 90% and 89% | Population Pyknosed Nuclei (%) [5]: 4% and 8% | Population Tubulin-Different-Phenotype (%) [5]: 40% and 41% | Total Cell Count [5]: 1630 and 1219 | Population Apoptotic (%) [6]: 86% and 92% | Population Fragmented Nuclei (%) [6]: 8% and 7% | Population Healthy Nuclei (%) [6]: 24% and 19% | Population Hoechst High Intensity Objects (%) [6]: 28% and 22% | Population Membrane Permeable-Phenotype (%) [6]: 3% and 2% | Population Mitochondria Different-Phenotype (%) [6]: 72% and 70% | Population Mitotic Cells (%) [6]: 13% and 7% | Population Normal (%) [6]: 71% and 77% | Population Pyknosed Nuclei (%) [6]: 66% and 72% | Population Tubulin-Different-Phenotype (%) [6]: 84% and 87% | Total Cell Count [6]: 289 and 271
